Reference: ChEMBL document CHEMBL2406985, “Evaluation of (4-aminobutyloxy)quinolines as a novel class of antifungal agents” (2013)
In brackets after ≈: the same amount, converted by molar mass.

Legend:
Type in all cases: functional
[1] = tested on: Fusarium solani; test: Antifungal activity against Fusarium solani CBS 230.34 at 0.1 mg/uL per disc after 48 hrs by disc diffusion test
[2] = tested on: Aspergillus flavus; test: Antifungal activity against Aspergillus flavus ATCC 44310 at 0.1 mg/uL per disc after 48 hrs by disc diffusion test
[3] = Antifungal activity against Rhodotorula bogoriensis MUCL 11796 at 0.1 mg/uL per disc after 24 hrs by disc diffusion test
[4] = tested on: Candida albicans; test: Antifungal activity against Candida albicans IHEM 374 at 0.1 mg/uL per disc after 24 hrs by disc diffusion test
[5] = tested on: Aspergillus flavus; test: Antifungal activity against Aspergillus flavus ATCC 44310 after 48 to 72 hrs by microdilution method
In short: (§1)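 Broth microdilution used stock inocula in saline at 0.5 McFarland. A log2 dilution series (0–500 mg/L) was made in double-concentration RPMI-1640 with glutamine and a pH indicator, without bicarbonate. Plates were incubated at 37 °C without agitation: C. albicans and R. bogoriensis 24 h, A. flavus 48 h, F. solani 72 h. Absorbance was read at 530 nm to give the MIC.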

[6] = Antifungal activity against Rhodotorula bogoriensis MUCL 11796 after 24 hrs by microdilution method; in short: as §1
[7] = tested on: Candida albicans; test: Antifungal activity against Candida albicans IHEM 374 after 24 hrs by microdilution method; settings: IHEM 374, 24 h; in short: as §1
[8] = tested on: Fusarium solani; test: Antifungal activity against Fusarium solani CBS 230.34 after 48 to 72 hrs by microdilution method; in short: as §1

MIC [5] | MIC [6] | MIC [7] | MIC [8] | Compound | diameter of the inhibition zone (DIZ) [1] | diameter of the inhibition zone (DIZ) [2] | inhibition zone (IZ) [3] | diameter of the inhibition zone (DIZ) [4]
 |  |  |  | CCN(CC)CCCCOc1cccc2cccnc12 | 0 mm | 0 mm | 0 mm | 0 mm
 |  |  |  | CCN(CC)CCCCOc1ccc(Cl)c2cccnc12 | 0 mm | 0 mm | 0 mm | 12 mm
 |  |  |  | CCN(CC)CCCCOc1c(I)cc(Cl)c2cccnc12 | 0 mm | 7 mm | 14 mm | 0 mm
2 µg/mL (≈ 4.5 µM) | 0.5 µg/mL (≈ 1.13 µM) | 0.25 µg/mL (≈ 0.563 µM) |  | CCN(CC)CCC(C)COc1c(Br)cc(Br)c2cccnc12 (centres undefined) | 0 mm | 7 mm | 28 mm | 20 mm
 |  |  |  | CCN(CC)CCC(C)COc1cccc2cccnc12 (centres undefined) | 0 mm | 0 mm | 0 mm | 0 mm
 |  |  |  | Clc1ccc(CNCCCCOc2ccc3ncccc3c2)cc1 | 0 mm | 0 mm | 0 mm | 0 mm
 |  |  |  | Clc1ccc(CNCCCCOc2cccc3ncccc23)cc1 | 0 mm | 0 mm | 0 mm | 0 mm
 |  |  |  | CCN(CC)CCCCOc1ccc2ncccc2c1 | 0 mm | 0 mm | 0 mm | 0 mm
 |  |  |  | CC(CCNCc1ccc(Cl)cc1)COc1cccc2cccnc12 (centres undefined) | 0 mm | 0 mm | 15 mm | 0 mm
0.5 µg/mL (≈ 1.41 µM) | 0.25 µg/mL (≈ 0.704 µM) | 0.5 µg/mL (≈ 1.41 µM) |  | CCN(CC)CCC(C)COc1c(Cl)cc(Cl)c2cccnc12 (centres undefined) | 0 mm | 12 mm | 32 mm | 10 mm
 |  |  |  | CCN(CC)CCCCOc1cccc2ncccc12 | 0 mm | 0 mm | 0 mm | 0 mm
0.5 µg/mL (≈ 1.35 µM) | 0.12 µg/mL (≈ 0.325 µM) | 0.25 µg/mL (≈ 0.677 µM) | 0.5 µg/mL (≈ 1.35 µM) | CCN(CC)CCC(C)COc1c(Cl)cc(Cl)c2ccc(C)nc12 (centres undefined) | 20 mm | 10 mm | 30 mm | 20 mm
 |  |  |  | CC(CCNCc1ccc(Cl)cc1)COc1c(I)cc(I)c2cccnc12 (centres undefined) | 0 mm | 0 mm | 10 mm | 7 mm
 |  |  |  | Clc1ccc(CNCCCCOc2ccc(Cl)c3cccnc23)cc1 | 0 mm | 0 mm | 30 mm | 8 mm
4 µg/mL (≈ 7.43 µM) | 0.5 µg/mL (≈ 0.929 µM) | 0.5 µg/mL (≈ 0.929 µM) |  | CCN(CC)CCC(C)COc1c(I)cc(I)c2cccnc12 (centres undefined) | 0 mm | 7 mm | 26 mm | 12 mm
 |  |  |  | CC(CCNCc1ccc(Cl)cc1)COc1cccc2ncccc12 (centres undefined) | 0 mm | 0 mm | 7 mm | 0 mm
4 µg/mL (≈ 8.95 µM) | 0.25 µg/mL (≈ 0.56 µM) | 4 µg/mL (≈ 8.95 µM) |  | CCN(CC)CCC(C)COc1c(I)cc(Cl)c2cccnc12 (centres undefined) | 0 mm | 10 mm | 30 mm | 7 mm
